Consider 14 molecules from PubChem BioAssay.

Active and inactive are the calls of the source.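 How the source made its calls, unless noted: active means inhibition above 20% together with a positive visual image hit; inconclusive means visual image hit but inhibition not above 20%; inactive means no visual image hit.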

Experiment [1] in a line: inhibitors of TNFa-induced NFkB p65 translocation, primary screen, imaging, HUVEC, MLSMR starter and 10KST1 sets (AID 438).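 Further: compound added about 3h40 before a 20 min TNFalpha stimulation.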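 On inhibition: signal is the nuclear over cytoplasmic p65 intensity ratio per well.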 As to conditions: HUVEC TNFa-induced p65 nuclear translocation; cell count: measured here: nuclei count (cytotoxicity indicator), at 2.08 µM; inhibition: at 2 µM, stronger effect = higher value, 0% TNFa-plus-vehicle, 100% no-TNFa wells.
The nature of experiment [2]: reduction of polyQ htt aggregates in cells – imaging, exon1htt(103Q)mCFP cells, high-content imaging, primary screen (AID 483;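 active means visual image review flags a hit and inhibition of aggregation exceeds 20%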;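 further: compound exposure lasted 3 days before fixation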;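 on nuclei count: percent of the per-plate median nuclei count of sample wells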). As to conditions: exon1htt(103Q)mCFP cell line, aggregate imaging, at 2 µM; inhibition of aggregation: stronger effect = higher value; nuclei count: measured here: cell count, toxicity.
The nature of experiment [3]: endothelial E-selectin expression blockers – imaging, HUVEC, immunofluorescence, MLSMR starter and 10KST1 sets, primary screen (AID 487;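 active means visually confirmed hit in the image check and inhibition above 20%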;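 on inhibition: signal is fraction of cell area covered by stained E-selectin grains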;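 on nuclei count: 100% = median nuclei count of all wells on the same plate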). As to conditions: HUVEC TNFalpha-induced E-selectin immunofluorescence imaging, at 2 µM; inhibition: stronger effect = higher value; nuclei count: measured here: cell number, toxicity.
Experiment [4] has as its target Voltage-gated potassium channel subunit beta-2 (Rattus norvegicus) (UniProt P62483). The experiment is described as follows: inhibitors of rat Kvbeta2 reductase activity – biochemical, NADPH fluorescence, primary screen (AID 622;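 active means fluorescence slope higher than the sample average by over 3 SD, cut at about -0.22 in these data, passing the limit was not always enough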;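 further: slope of raw intensity against log time taken from 70 to 1610 s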). The note with it: recombinant KvBeta, 4-cyanobenzaldehyde reduction, at 10 µM, stronger effect = higher value.
For experiment [5] the target is unchanged. Put plainly: enhancers of rat Kvbeta2 NADPH turnover – biochemical, NADPH fluorescence, primary screen (AID 623;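 active means NADPH fluorescence slope more negative than the mean of all samples by about 3 SD, 99.7% confidence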;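 further: fluorescence intensity change per second fitted from 20 to 320 s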). The note with it: Recombinant KvBeta, NADPH fluorescence decrease slope, 10 min; at 10 µM; stronger effect = lower value.
Experiment [6] has as its target Muscarinic acetylcholine receptor M4 (Homo sapiens) (UniProt P08173). Put plainly: M4-linked GIRK flux change, two-sided – cell-based, HEK293 M4/GIRK, thallium flux, BTC-AM, M4 allosteric agonist project, primary screen (AID 625;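 active means fluorescence slope after compound addition differing from the mean of all tested samples at 99.7% confidence, mostly higher but some lower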;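 further: thallium influx through GIRK channels coupled to M4 in HEK293 cells with BTC-AM dye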). The note with it: at 10 µM, actives lie on both sides. A digest of the protocol:
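Material: M4/GIRK1/GIRK2 stable HEK293 cell line. Medium: pH 7.3 thallium assay buffer. Dosing: single compound concentration, 10 µM final. Schedule: 1 h dye loading, 2 min kinetic read. Measured by: kinetic fluorescence with BTC-AM dye. Read-out: post-addition slope, 15–24 s, of baseline-normalized fluorescence. Benchmarks: carbachol and DMSO controls.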

Experiment [7] can be described thus: blockers of RIG-like receptor reporter activation – cell-based, Sendai virus stimulus, luciferase, 10K MLSCN set, TLR/RLR signaling modifier project, primary screen (AID 602276;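 active means inhibition at or above 50% at 10 µM; inactive means inhibition below 50%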;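 further: firefly luciferase from ISG56 promoter only with Renilla not read in this screen; 0% = Sendai virus plus DMSO and 100% = medium plus DMSO without virus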). The note with it: HEK293 RL24 IRF3 luciferase reporter, at 10 µM, stronger effect = higher value. For orientation: A reporter such as luciferase makes a cellular process visible.
Experiment [8] can be described thus: TLR3 IRF3 reporter activation blockers – cell-based, poly I:C stimulus, luciferase, 10K MLSCN set, primary screen (AID 602277;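 active means inhibition of the reporter signal at or above 50%; inactive means inhibition below 50%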). As to conditions: HEK293-TLR3 RL24 IRF3 luciferase reporter, at 10 µM, stronger effect = higher value.

Sequence of Muscarinic acetylcholine receptor M4 (Homo sapiens) (P08173 whole entry, looked up): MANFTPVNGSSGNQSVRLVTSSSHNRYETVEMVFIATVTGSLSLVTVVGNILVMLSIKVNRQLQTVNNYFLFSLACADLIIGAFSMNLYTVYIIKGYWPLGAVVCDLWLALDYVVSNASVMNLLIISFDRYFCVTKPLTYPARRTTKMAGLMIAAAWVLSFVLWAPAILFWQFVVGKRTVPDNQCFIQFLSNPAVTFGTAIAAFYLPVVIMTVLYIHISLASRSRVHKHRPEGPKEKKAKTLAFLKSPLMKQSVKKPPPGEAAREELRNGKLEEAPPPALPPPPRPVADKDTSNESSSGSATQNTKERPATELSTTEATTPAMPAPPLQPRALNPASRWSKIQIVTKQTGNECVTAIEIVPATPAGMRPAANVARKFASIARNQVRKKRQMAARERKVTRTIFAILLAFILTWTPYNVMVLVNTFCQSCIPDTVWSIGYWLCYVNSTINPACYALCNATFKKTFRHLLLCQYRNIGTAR
Sequence of Voltage-gated potassium channel subunit beta-2 (Rattus norvegicus) (P62483 whole entry, looked up): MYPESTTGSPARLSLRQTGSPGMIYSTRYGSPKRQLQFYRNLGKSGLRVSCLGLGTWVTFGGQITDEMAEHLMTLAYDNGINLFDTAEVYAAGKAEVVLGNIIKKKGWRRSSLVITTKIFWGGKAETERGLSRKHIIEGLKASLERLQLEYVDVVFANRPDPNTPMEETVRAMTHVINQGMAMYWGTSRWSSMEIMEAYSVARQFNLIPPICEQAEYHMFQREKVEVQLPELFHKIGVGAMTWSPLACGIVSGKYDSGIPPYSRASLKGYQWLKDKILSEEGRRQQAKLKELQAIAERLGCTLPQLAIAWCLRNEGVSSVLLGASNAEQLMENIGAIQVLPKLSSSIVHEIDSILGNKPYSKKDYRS

With `CCC(Oc1ccc2ccccc2c1)C(=O)O` (centres undefined), in experiment [1], the cell count is 666. Further, the inhibition is -4% (inactive) in experiment [1], -39.6% (inactive) in experiment [3], -9.77% (inactive) in experiment [7] and -32.2% (inactive) in experiment [8]. The inhibition of aggregation in experiment [2] was -46.2% (inactive). Moreover, the values for the nuclei count in experiment [2] and in experiment [3] were 129% and 137%, respectively. The fluorescence slope in experiment [4] was -0.489 (inactive); in experiment [6] it was 0.00595 (inactive). Further, the NADPH fluorescence slope in experiment [5] is 6e-05 (inactive).

Take `COc1ccc(C2C3=C(CC(C)(C)CC3=O)Oc3ncn4nc(-c5cccnc5)nc4c32)cc1` (centres undefined): the cell count in experiment [1] worked out at 474. Besides, the inhibition was 2.7% (inactive) in experiment [1], -78.2% (inactive) in experiment [3], -0.431% (inactive) in experiment [7] and 17.2% (inactive) in experiment [8]. In experiment [2], the inhibition of aggregation is 2% (inactive). For the same molecule, the nuclei count in experiment [2] turned out to be 83.8%; in experiment [3], 144%. In addition, the fluorescence slope in experiment [4] was -0.327 (inactive); in experiment [6], 0.00713 (inactive). In addition, the NADPH fluorescence slope in experiment [5] was -2.3e-05 (inactive).

Take `C=C(C)CSc1nnc2[nH]c(=O)cc(N)n12`: the cell count in experiment [1] worked out at 371. Moreover, the inhibition in experiment [1] was 0% (inactive); in experiment [3] it was -70.9% (inactive); in experiment [7] it was 15.7% (inactive); in experiment [8], 14.4% (inactive). The inhibition of aggregation in experiment [2] was 31.5% (inactive). The nuclei count in experiment [2] was found to be 54.8%; in experiment [3], 116%. The results for the fluorescence slope in experiment [4] and in experiment [6] were -0.458 (inactive) and 0.00517 (inactive), respectively. Moreover, the NADPH fluorescence slope in experiment [5] was -6e-05 (inactive).

On to `COc1ccc(S(=O)(=O)NCc2ccco2)cc1-c1nnc2c3ccccc3c(C)nn12`, for which, in experiment [1], the cell count was found to be 723. Further, the inhibition in experiment [1] is -2.2% (inactive); in experiment [3], -77.8% (inactive); in experiment [7], 12.3% (inactive); in experiment [8], 11.8% (inactive). Also, the inhibition of aggregation in experiment [2] was -27% (inactive). In addition, the nuclei count in experiment [2] stood at 101%; in experiment [3], 106%. Moreover, the figures for the fluorescence slope in experiment [4] and in experiment [6] were -0.444 (inactive) and 0.00549 (inactive), respectively. Further, the NADPH fluorescence slope in experiment [5] is -2.6e-05 (inactive).

With `CCc1cc(-c2[nH]ncc2-c2ccc3c(c2)OCO3)c(O)cc1O`, in experiment [1], the cell count was determined as 511. For the same molecule, the inhibition in experiment [1] was 0.5% (inactive); in experiment [3] it was -11.5% (inactive); in experiment [7], 14% (inactive); in experiment [8] it was -66.6% (inactive). Also, the inhibition of aggregation in experiment [2] was 26% (inactive). Moreover, the nuclei count in experiment [2] is 97.8%; in experiment [3] it was 111%. Further, the fluorescence slope in experiment [4] is -0.572 (inactive); in experiment [6] it was 0.00533 (inactive). The NADPH fluorescence slope in experiment [5] was 3.5e-05 (inactive).

On to `COc1ccc(CCNC(=O)c2cc(-c3cc(C)c(C)cc3O)n[nH]2)cc1OC`, for which, in experiment [1], the cell count turned out to be 434. The inhibition was 2.8% (inactive) in experiment [1], -83.7% (inactive) in experiment [3], 9.16% (inactive) in experiment [7] and 9.05% (inactive) in experiment [8]. Besides, the inhibition of aggregation in experiment [2] was 8.6% (inactive). The values for the nuclei count in experiment [2] and in experiment [3] were 88.9% and 145%, respectively. For the same molecule, the fluorescence slope in experiment [4] is -0.444 (inactive); in experiment [6], 0.00555 (inactive). The NADPH fluorescence slope in experiment [5] is -0.000364 (inactive).

`c1ccc2c(c1)Cn1c-2nc2ccccc21`: the cell count in experiment [1] was 700. In addition, the inhibition in experiment [1] was -28.4% (inactive); in experiment [3], -26.5% (inactive); in experiment [7] it was -36.1% (inactive); in experiment [8], -131% (inactive). Also, in experiment [2], the inhibition of aggregation is 5.7% (inactive). Moreover, the nuclei count in experiment [2] worked out at 80.7%; in experiment [3], 114%. The fluorescence slope is -0.349 (inactive) in experiment [4] and 0.00562 (inactive) in experiment [6]. The NADPH fluorescence slope in experiment [5] was -6.3e-05 (inactive).

Turning to `CCCCC(=NCCO)C1=C(O)C(C(=O)OC)C(C)(C)CC1=O` (centres undefined), the cell count in experiment [1] turned out to be 473. Moreover, the inhibition is 1.8% (inactive) in experiment [1], -64.1% (inactive) in experiment [3], 16.3% (inactive) in experiment [7] and 18.4% (inactive) in experiment [8]. The inhibition of aggregation in experiment [2] was 0.5% (inactive). The nuclei count in experiment [2] was 102%; in experiment [3], 167%. The fluorescence slope was -0.407 (inactive) in experiment [4] and 0.00804 (inactive) in experiment [6]. Besides, the NADPH fluorescence slope in experiment [5] is 5e-05 (inactive).

Turning to `N#Cc1c(SCC(=O)N2CCOCC2)nsc1SCC(=O)N1CCOCC1`, the cell count in experiment [1] was found to be 398. Besides, the inhibition is -8.5% (inactive) in experiment [1], -45% (inactive) in experiment [3], 3.35% (inactive) in experiment [7] and 4.99% (inactive) in experiment [8]. Also, the inhibition of aggregation in experiment [2] is -6.4% (inactive). Also, the values for the nuclei count in experiment [2] and in experiment [3] were 99.1% and 117%, respectively. The values for the fluorescence slope in experiment [4] and in experiment [6] were -0.565 (inactive) and 0.0058 (inactive), respectively. Moreover, the NADPH fluorescence slope in experiment [5] is -2.7e-05 (inactive).

As for `O=C(Nc1ccc(Cl)c(Cl)c1)Nc1cc(C(=O)N2CCOCC2)ccc1N1CCCCC1`, the cell count in experiment [1] is 580. The inhibition in experiment [1] is -17.7% (inactive); in experiment [3], -44.8% (inactive); in experiment [7], 13.7% (inactive); in experiment [8], 13.1% (inactive). The inhibition of aggregation in experiment [2] was -5.4% (inactive). Also, the nuclei count in experiment [2] and in experiment [3] was 114% in each case. Besides, the fluorescence slope in experiment [4] is -0.441 (inactive); in experiment [6] it was 0.00555 (inactive). Moreover, in experiment [5], the NADPH fluorescence slope is -7.7e-06 (inactive).

For `C=CCOc1ccc(C2C(C(=O)c3ccco3)=C(O)C(=O)N2Cc2cccnc2)cc1` (centres undefined), the cell count in experiment [1] is 341. Also, the inhibition in experiment [1] is -7.7% (inactive); in experiment [3] it was -61.9% (inactive); in experiment [7], 17.4% (inactive); in experiment [8] it was 14.5% (inactive). Further, in experiment [2], the inhibition of aggregation was -11.2% (inactive). Moreover, the nuclei count in experiment [2] was determined as 107%; in experiment [3], 103%. Moreover, the fluorescence slope is -0.543 (inactive) in experiment [4] and 0.00458 (inactive) in experiment [6]. The NADPH fluorescence slope in experiment [5] is -0.000128 (inactive).

Turning to `Cn1c(SC/C=C/c2ccccc2)nnc1-c1cnccn1`, in experiment [1], the cell count worked out at 630. Moreover, the inhibition in experiment [1] is 1.1% (inactive); in experiment [3] it was 6.2% (inactive); in experiment [7], -12.1% (inactive); in experiment [8], -35% (inactive). For the same molecule, in experiment [2], the inhibition of aggregation was -4.5% (inactive). The nuclei count in experiment [2] is 114%; in experiment [3], 95.1%. Besides, the fluorescence slope in experiment [4] is -0.572 (inactive); in experiment [6] it was 0.00503 (inactive). The NADPH fluorescence slope in experiment [5] is 2.7e-05 (inactive).

In the case of `CC(C)NC(=O)CSc1nnc(-c2ccc(C(C)(C)C)cc2)n1C`, in experiment [1], the cell count stood at 563. In addition, the inhibition in experiment [1] was -16% (inactive); in experiment [3] it was 8% (inactive); in experiment [7], 4.36% (inactive); in experiment [8] it was 1.25% (inactive). Further, in experiment [2], the inhibition of aggregation is -4.3% (inactive). Moreover, the nuclei count in experiment [2] stood at 96.8%; in experiment [3] it was 117%. The fluorescence slope was -0.465 (inactive) in experiment [4] and 0.00698 (inactive) in experiment [6]. Further, the NADPH fluorescence slope in experiment [5] was 5.2e-06 (inactive).

`O=C(CCSc1ccccc1)N1CCN(C(=O)c2ccco2)CC1`: the cell count in experiment [1] was 462. The inhibition in experiment [1] was -11.1% (inactive); in experiment [3], -29.7% (inactive); in experiment [7] it was -23.3% (inactive); in experiment [8], -56% (inactive). Besides, the inhibition of aggregation in experiment [2] was 2% (inactive). Moreover, the values for the nuclei count in experiment [2] and in experiment [3] were 102% and 97.1%, respectively. The fluorescence slope was -0.603 (inactive) in experiment [4] and 0.0052 (inactive) in experiment [6]. The NADPH fluorescence slope in experiment [5] was -3.1e-05 (inactive).

What is called inhibition is the change of the read-out against control, counted positive when it falls.
